Rows were chosen to be rich in hits. Some 1.8% of all compounds tested hit in one or more screens of this group.
CHRM5 agonist: human M5 muscarinic receptor agonists, primary screen, CHO-K1 cells, Fluo-8 calcium fluorescence. Muscarinic acetylcholine receptor M5 (Homo sapiens), P08912. CHO-K1 hM5 cells; 0% DMSO wells, 100% maximal acetylcholine response. activation, % at 3 µM. hit rate 0.19% among 360,000. AID 624037, 2012;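 active means activation above the run's mean over test compounds plus 3 SD, cut at about 23% in these data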;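 further: signal is peak over basal fluorescence ratio across the kinetic read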
CHRM4 agonist: human M4 muscarinic receptor agonists, primary screen, CHO-K1 cells, Fluo-8 calcium fluorescence. AID 624127, 2012. activation, % at 3 µM. hit rate 0.14% among 360,000. CHO-K1 hM4/Gqi5; vehicle 0%, full acetylcholine response 100%;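 active means activation above the run mean over all test wells plus 3 SD, cut at about 32% in these data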;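 further: peak over basal fluorescence ratio per well then scaled between controls; 0% = DMSO wells and 100% = acetylcholine at EC100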
Target sequence (P08173 whole entry, looked up): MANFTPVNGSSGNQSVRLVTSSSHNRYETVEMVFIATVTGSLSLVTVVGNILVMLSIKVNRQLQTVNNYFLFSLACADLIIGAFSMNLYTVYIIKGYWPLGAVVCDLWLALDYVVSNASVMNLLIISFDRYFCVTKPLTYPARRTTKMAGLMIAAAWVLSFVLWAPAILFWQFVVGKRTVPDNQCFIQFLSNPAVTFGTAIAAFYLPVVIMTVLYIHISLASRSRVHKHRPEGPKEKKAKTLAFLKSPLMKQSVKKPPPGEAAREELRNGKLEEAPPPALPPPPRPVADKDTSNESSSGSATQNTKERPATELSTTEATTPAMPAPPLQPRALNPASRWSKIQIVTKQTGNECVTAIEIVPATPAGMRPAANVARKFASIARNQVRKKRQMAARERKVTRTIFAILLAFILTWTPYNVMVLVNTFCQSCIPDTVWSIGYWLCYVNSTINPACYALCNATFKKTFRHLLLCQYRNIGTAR
M5 PAM: human M5 muscarinic receptor positive allosteric modulators, primary screen, CHO-K1 cells, Fluo-8 calcium fluorescence | Muscarinic acetylcholine receptor M5 (Homo sapiens), P08912 | activation, % at 3 µM | CHO-K1 hM5, ACh EC20 PAM; 0% = ACh EC20, 100% = ACh EC100 | AID 624038, 2012 | hit rate 0.3% among 360,000;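 active means activation above the run cutoff, the mean activation of all test compounds plus 3 SD, cut at about 18% in these data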
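Test system: CHO-K1 hM5 cells / Doses: single-point, 3 µM nominal / Times: Post-acetylcholine fluorescence recording 140 s / Technique: Fluo-8 calcium fluorescence / Measure: Max/basal fluorescence ratio as % of EC20–EC100 ACh window / Benchmarks: low control EC20 acetylcholine (0%), high control EC100 acetylcholine (100%) / Replicates: one well per compound, no replicates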
CHRM4 antagonist: human M4 muscarinic receptor antagonists, primary screen, CHO cells, Fluo-8 calcium fluorescence; CHO-hM4 cells, ACh EC80; AID 624125, 2012; hit rate 0.73% among 360,000; inhibition, % at 3 µM;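 active means inhibition above its plate's cutoff, the mean inhibition of sample wells plus 3 SD, cut at about 27% in these data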;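 further: 0% = acetylcholine EC80 with DMSO and 100% = DMSO without agonist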
CHRM4 PAM: human M4 muscarinic receptor positive allosteric modulators, primary screen, CHO-K1 cells, Fluo-8 calcium fluorescence; activation, % at 3 µM; AID 624126, 2012; Muscarinic acetylcholine receptor M4 (Homo sapiens), P08173; CHO-K1 hM4/Gqi5, ACh EC20; 0% = ACh EC20, 100% = maximal ACh; hit rate 0.4% among 360,000;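 active means activation above its plate's cutoff, the mean activation of sample wells plus 3 SD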
M5 antag: human M5 muscarinic receptor antagonists, primary screen, CHO cells, Fluo-8 calcium fluorescence; hit rate 0.59% among 360,000; Muscarinic acetylcholine receptor M5 (Homo sapiens), P08912; inhibition, % at 3 µM; CHO-hM5 cells, ACh EC80;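 active means inhibition above a per-plate cutoff, the mean of that plate's test compounds plus 3 SD, cut at about 27% in these data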;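 further: 0% = acetylcholine EC80 with DMSO and 100% = DMSO without agonist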
Starred values were filed as active, the others as inactive.

What do the screens show for `CCCC[C@@H]1C=C(C(=O)O)[C@H](c2ccc(Cl)c(Cl)c2)N1S(=O)(=O)c1ccc(C)cc1`?
CHRM5 agonist: 0.0; CHRM4 agonist: 1.5; M5 PAM: -2.8; CHRM4 antagonist: 8.5; CHRM4 PAM: 1.3; M5 antag: 2.1

How did CN1C(=O)c2ccc(C(=O)NCc3ccco3)cc2C1=O do in these assays?
CHRM5 agonist: -2.6; CHRM4 agonist: 0.9; M5 PAM: -2.4; CHRM4 antagonist: 0.1; CHRM4 PAM: 6.4; M5 antag: 1.2

Results for CCC1=NN(C(=O)c2ccc(C)cc2)C(O)(c2ccc(Br)cc2)C1 (stereo not given) ?
CHRM5 agonist: -1.8; CHRM4 agonist: -1.3; M5 PAM: -0.3; CHRM4 antagonist: -0.1; CHRM4 PAM: 4.0; M5 antag: -2.0

What do the screens show for `COc1ccc(-c2cn3cccnc3n2)cc1NC(=O)C1CC1`?
CHRM5 agonist: -1.4; CHRM4 agonist: 0.7; M5 PAM: 19.0*; CHRM4 antagonist: 26.5*; CHRM4 PAM: 9.4; M5 antag: -2.5

How did O=C1CSC(=S)N1/N=C/c1cc(Br)c(O)c(Br)c1 do in these assays?
CHRM5 agonist: 200.2*; CHRM4 agonist: 400.9*; M5 PAM: -20.3; CHRM4 antagonist: 54.2*; CHRM4 PAM: -30.2; M5 antag: 48.0*

What do the screens show for `COc1ccc(CN2C[C@@H](CO)O[C@@H](n3cnc4c(N5CCCC5)ncnc43)C2)cc1`?
CHRM5 agonist: -1.7; CHRM4 agonist: 2.0; M5 PAM: -3.1; CHRM4 antagonist: -22.9; CHRM4 PAM: 16.9*; M5 antag: 4.0

What do the screens show for `CC(C)NC(=O)C1(C)CSCC(=O)N1Cc1cccs1` (stereo not given)?
CHRM5 agonist: 1.1; CHRM4 agonist: 1.5; M5 PAM: 1.4; CHRM4 antagonist: -9.2; CHRM4 PAM: 7.0; M5 antag: -2.0

What do the screens show for `CC1=[N+](C)c2c(ccc3cccnc23)C1(C)C`?
CHRM5 agonist: 1.9; CHRM4 agonist: 13.3; M5 PAM: -17.6; CHRM4 antagonist: 35.2*; CHRM4 PAM: -18.7; M5 antag: 37.2*

What do the screens show for `CCC1(CC)C(=O)C2=C3C1[C@H](C(=O)OC)CC(C(=O)OC)C[C@H]3[C@H]1C(=O)N(c3ccccc3)C(=O)[C@H]1[C@H]2C` (stereo not given in full)?
CHRM5 agonist: 1.9; CHRM4 agonist: 2.3; M5 PAM: 5.5; CHRM4 antagonist: 1.8; CHRM4 PAM: 12.8; M5 antag: 4.3

What do the screens show for `CCNC(=O)N(C)c1c(CC)nc2ccc(C(=O)Nc3cccc(OCC(=O)N(C)C)c3)cn12`?
CHRM5 agonist: 1.5; CHRM4 agonist: 0.1; M5 PAM: -9.1; CHRM4 antagonist: -3.4; CHRM4 PAM: -0.6; M5 antag: 19.2

What do the screens show for `CN(C)CCC(=O)N1c2ccccc2Sc2ccc(Cl)cc21`?
CHRM5 agonist: -10.1; CHRM4 agonist: 0.3; M5 PAM: -19.8; CHRM4 antagonist: 95.8*; CHRM4 PAM: -24.4; M5 antag: 99.5*

Results for COc1ccc(-c2csc(C(C)(NC(C)=O)c3ccccc3)n2)cc1 (stereo not given) ?
CHRM5 agonist: -0.3; CHRM4 agonist: 1.2; M5 PAM: -1.7; CHRM4 antagonist: -2.5; CHRM4 PAM: 0.4; M5 antag: -7.6

How did COc1cccc(CC2(CO)CCN(S(=O)(=O)c3ccc(OC)cc3OC)CC2)c1 do in these assays?
CHRM5 agonist: 0.2; CHRM4 agonist: 2.8; M5 PAM: 3.0; CHRM4 antagonist: -15.3; CHRM4 PAM: 1.5; M5 antag: -3.6

What do the screens show for `COc1ccc(N/C=C(\C#N)c2nc3ccccc3n2C)c(OC)c1`?
CHRM5 agonist: -2.5; CHRM4 agonist: 7.5; M5 PAM: -10.0; CHRM4 antagonist: 27.9*; CHRM4 PAM: -14.9; M5 antag: 10.5

What do the screens show for `O=C(CCCn1ncn2c(cc3occc32)c1=O)NCc1cccc(Cl)c1`?
CHRM5 agonist: -3.2; CHRM4 agonist: 3.1; M5 PAM: 2.2; CHRM4 antagonist: -12.7; CHRM4 PAM: 20.3*; M5 antag: 2.5

How did COc1ccc2[nH]c(=O)c(CN(Cc3cccs3)S(=O)(=O)c3c(C)ccc4nsnc34)cc2c1 do in these assays?
CHRM5 agonist: 4.1; CHRM4 agonist: 17.4; M5 PAM: -17.3; CHRM4 antagonist: 32.3*; CHRM4 PAM: -24.5; M5 antag: 25.5

How did NC(c1csc(NC(=O)Nc2ccccc2)n1)C1CCCCC1 (stereo not given) do in these assays?
CHRM5 agonist: 3.5; CHRM4 agonist: 10.2; M5 PAM: -4.2; CHRM4 antagonist: -1.2; CHRM4 PAM: 2.3; M5 antag: 4.5

How did C[C@@H]1CN([C@@H](C)CO)C(=O)CCCn2nncc2CO[C@H]1CN(C)S(=O)(=O)c1ccccc1F do in these assays?
CHRM5 agonist: -0.2; CHRM4 agonist: 0.0; M5 PAM: -6.1; CHRM4 antagonist: -5.7; CHRM4 PAM: 2.4; M5 antag: 15.3

What do the screens show for `CC(=O)Nc1ccc(S(=O)(=O)N(C)CC(=O)OCC(=O)Nc2cccnc2Cl)cc1`?
CHRM5 agonist: 4.0; CHRM4 agonist: 0.9; M5 PAM: -1.1; CHRM4 antagonist: 26.9*; CHRM4 PAM: 43.1*; M5 antag: 4.9

Results for Cc1cc(CNCCN(C)C)c(C)n1-c1cc(S(=O)(=O)N2CCOCC2)ccc1N1CCCC1 ?
CHRM5 agonist: -5.6; CHRM4 agonist: -0.2; M5 PAM: -0.6; CHRM4 antagonist: -8.1; CHRM4 PAM: -5.3; M5 antag: 4.8

How did O=C(CC[C@H]1O[C@@H](n2ccc(=O)[nH]c2=O)[C@H](O)[C@@H]1O)N[C@H](Cc1ccccc1)C(=O)NCc1cccs1 do in these assays?
CHRM5 agonist: -0.7; CHRM4 agonist: 0.0; M5 PAM: -0.4; CHRM4 antagonist: 1.2; CHRM4 PAM: 0.4; M5 antag: 0.7

What do the screens show for `Cc1ccc2c(c1)C(c1ccc(F)cc1)N(C(=O)c1ccccc1Br)CC(=O)N2` (stereo not given)?
CHRM5 agonist: 0.7; CHRM4 agonist: 13.6; M5 PAM: -3.2; CHRM4 antagonist: 65.7*; CHRM4 PAM: -17.5; M5 antag: 2.3

How did Cc1csc(NC(=O)c2cc(-c3ccccc3)nc3ccccc23)n1 do in these assays?
CHRM5 agonist: -1.3; CHRM4 agonist: 8.7; M5 PAM: -18.3; CHRM4 antagonist: 2.7; CHRM4 PAM: -14.5; M5 antag: 27.7*

Results for COc1ccc(S(=O)(=O)N(CC(=O)O)c2ccccc2)cc1 ?
CHRM5 agonist: 1.6; CHRM4 agonist: 2.1; M5 PAM: 3.7; CHRM4 antagonist: -12.0; CHRM4 PAM: 21.8*; M5 antag: -1.3
